Measured values gathered from unrelated publications.
Compare with care: the assays were run in different laboratories.
Prolyl endopeptidase: Prolyl endopeptidase (Mus musculus, UniProt Q9QUR6)
Oprm1: Mu-type opioid receptor (Oprm1, Rattus norvegicus, UniProt P33535)
ENO1: ENO1 (Candida albicans, UniProt P30575)
Sialidase-3: Sialidase-3 (Homo sapiens, UniProt Q9UQ49)

| SMILES | target | test | conditions | endpoint | result |
| --- | --- | --- | --- | --- | --- |
| COc1c2c(cc3c1-c1c(cc4c(c1OC)OCO4)C[C@H](C)[C@H](C)C3)OCO2 | Prolyl endopeptidase | enzyme activity, inhibitor, fluorescence | – | IC50 | > 100 µM |
| COc1cc2c(cc1OC)CN(CCc1ccc(NC(=O)c3cccc4c(=O)c5cccc(OC)c5[nH]c34)cc1)CC2 | D(4) dopamine receptor (DRD4, Homo sapiens, UniProt P21917) | cell-free assay | – | Ki | > 10 µM |
| C/C=C1/CN2CC[C@]34C(=C(C(=O)OC)[C@H]1C[C@H]23)Nc1ccc(I)cc14 | Oprm1 | ligand displacement, radioligand | cell membranes | Ki | 0.388 µM |
| O=C1CCCN1CP(=O)(O)O | ENO1 | enzyme activity, inhibitor, absorbance | – | IC50 | > 50 µM |
| CCCCNC(=O)N[C@H]1[C@H]([C@H](O)[C@H](O)CO)OC(C(=O)O)=C[C@@H]1O | Sialidase-3 | enzyme activity, inhibitor | – | IC50 | > 500 µM |
| CN1C(=O)CN=C(c2ccccc2F)c2cc([N+](=O)[O-])ccc21 | Aldo-keto reductase family 1 member C2 (AKR1C2, Homo sapiens, UniProt P52895) | enzyme activity, inhibitor | – | IC50 | 1.6 µM |
| C=CCc1ccc(O)c(-c2cc(CC=C)ccc2O)c1 | Prolyl endopeptidase | enzyme activity, inhibitor, fluorescence | – | IC50 | > 100 µM |
| O=Nc1c(O)[nH]c(=O)[nH]c1=O | ENO1 | enzyme activity, inhibitor, absorbance | – | IC50 | > 50 µM |
| C/C=C1/CN2CC[C@]34C(=C(C(=O)OC)[C@H]1C[C@H]23)Nc1ccc(Br)cc14 | Oprm1 | ligand displacement, radioligand | cell membranes | Ki | 0.658 µM |
| CC(C)(C)CC(=O)N[C@H]1[C@H]([C@H](O)[C@H](O)CO)OC(C(=O)O)=C[C@@H]1O | Sialidase-3 | enzyme activity, inhibitor | – | IC50 | > 500 µM |
